Data as given in ChEMBL document CHEMBL5058577, “EUbOPEN Chemogenomics Library 2 (Multiplex)” (2022).

System: HEK-293T
Assay: Multiplex assay against HEK293T
Assay type: toxicity, cell-based
Conditions: human
Summary of the method: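 Live cells were stained at seeding with Hoechst33342, BioTracker Green Microtubule Cytoskeleton Dye, MitoTracker Red and Annexin V Alexa Fluor 680, then imaged on a CQ1 microscope at 37°C and 5% CO2 after compound addition. CellPathfinder machine-learning gating split cells into Hoechst high-intensity objects or normal cells. Normal cells were split into healthy, pyknosed or fragmented nuclei, and pyknosed cells into mitotic or apoptotic. Tubulin, mitochondrial-mass and membrane-permeability phenotypes are per cents of healthy-nucleus cells.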

[1] = 12 h, 1 µM, compound concentration 1 uM, replicate 1
[2] = 12 h, 1 µM, compound concentration 1 uM, replicate 2
[3] = 12 h, 10 µM, compound concentration 10 uM, replicate 1
[4] = 12 h, 10 µM, compound concentration 10 uM, replicate 2
[5] = 24 h, 1 µM, compound concentration 1 uM, replicate 1
[6] = 24 h, 1 µM, compound concentration 1 uM, replicate 2
[7] = 24 h, 10 µM, compound concentration 10 uM, replicate 1
[8] = 24 h, 10 µM, compound concentration 10 uM, replicate 2
[9] = 48 h, 1 µM, compound concentration 1 uM, replicate 1
[10] = 48 h, 1 µM, compound concentration 1 uM, replicate 2
[11] = 48 h, 10 µM, compound concentration 10 uM, replicate 1
[12] = 48 h, 10 µM, compound concentration 10 uM, replicate 2

**Q.** What does the source list for `N#Cc1c(Oc2cccc(OS(=O)(=O)CCCC(F)(F)F)c2)cccc1C(F)(F)F`?
**A.** Population Apoptotic (%) [1]: 35%; Population Fragmented Nuclei (%) [1]: 4%; Population Healthy Nuclei (%) [1]: 86%; Population Hoechst High Intensity Objects (%) [1]: 5%; Population Membrane Permeable-Phenotype (%) [1]: 0%; Population Mitochondria Different-Phenotype (%) [1]: 46%; Population Mitotic Cells (%) [1]: 65%; Population Normal (%) [1]: 94%; Population Pyknosed Nuclei (%) [1]: 8%; Population Tubulin-Different-Phenotype (%) [1]: 38%; Total Cell Count [1]: 490; Population Apoptotic (%) [2]: 63%; Population Fragmented Nuclei (%) [2]: 6%; Population Healthy Nuclei (%) [2]: 75%; Population Hoechst High Intensity Objects (%) [2]: 11%; Population Mitochondria Different-Phenotype (%) [2]: 60%; Population Mitotic Cells (%) [2]: 36%; Population Normal (%) [2]: 88%; Population Pyknosed Nuclei (%) [2]: 17%; Population Tubulin-Different-Phenotype (%) [2]: 28%; Total Cell Count [2]: 349; Population Apoptotic (%) [3]: 42%; Population Fragmented Nuclei (%) [3]: 8%; Population Healthy Nuclei (%) [3]: 65%; Population Hoechst High Intensity Objects (%) [3]: 10%; Population Membrane Permeable-Phenotype (%) [3]: 0%; Population Mitochondria Different-Phenotype (%) [3]: 74%; Population Mitotic Cells (%) [3]: 57%; Population Normal (%) [3]: 89%; Population Pyknosed Nuclei (%) [3]: 25%; Population Tubulin-Different-Phenotype (%) [3]: 65%; Total Cell Count [3]: 290; Population Apoptotic (%) [4]: 44%; Population Fragmented Nuclei (%) [4]: 6%; Population Healthy Nuclei (%) [4]: 64%; Population Hoechst High Intensity Objects (%) [4]: 40%; Population Mitochondria Different-Phenotype (%) [4]: 81%; Population Mitotic Cells (%) [4]: 55%; Population Normal (%) [4]: 59%; Population Pyknosed Nuclei (%) [4]: 28%; Population Tubulin-Different-Phenotype (%) [4]: 58%; Total Cell Count [4]: 318; Population Apoptotic (%) [5]: 28%; Population Fragmented Nuclei (%) [5]: 10%; Population Healthy Nuclei (%) [5]: 77%; Population Hoechst High Intensity Objects (%) [5]: 3%; Population Membrane Permeable-Phenotype (%) [5]: 0%; Population Mitochondria Different-Phenotype (%) [5]: 34%; Population Mitotic Cells (%) [5]: 71%; Population Normal (%) [5]: 96%; Population Pyknosed Nuclei (%) [5]: 12%; Population Tubulin-Different-Phenotype (%) [5]: 26%; Total Cell Count [5]: 654; Population Apoptotic (%) [6]: 60%; Population Fragmented Nuclei (%) [6]: 8%; Population Healthy Nuclei (%) [6]: 81%; Population Hoechst High Intensity Objects (%) [6]: 9%; Population Mitochondria Different-Phenotype (%) [6]: 48%; Population Mitotic Cells (%) [6]: 40%; Population Normal (%) [6]: 90%; Population Pyknosed Nuclei (%) [6]: 9%; Population Tubulin-Different-Phenotype (%) [6]: 20%; Total Cell Count [6]: 412; Population Apoptotic (%) [7]: 43%; Population Fragmented Nuclei (%) [7]: 9%; Population Healthy Nuclei (%) [7]: 77%; Population Hoechst High Intensity Objects (%) [7]: 13%; Population Membrane Permeable-Phenotype (%) [7]: 0%; Population Mitochondria Different-Phenotype (%) [7]: 66%; Population Mitotic Cells (%) [7]: 56%; Population Normal (%) [7]: 86%; Population Pyknosed Nuclei (%) [7]: 13%; Population Tubulin-Different-Phenotype (%) [7]: 56%; Total Cell Count [7]: 338; Population Apoptotic (%) [8]: 45%; Population Fragmented Nuclei (%) [8]: 10%; Population Healthy Nuclei (%) [8]: 61%; Population Hoechst High Intensity Objects (%) [8]: 47%; Population Mitochondria Different-Phenotype (%) [8]: 68%; Population Mitotic Cells (%) [8]: 54%; Population Normal (%) [8]: 52%; Population Pyknosed Nuclei (%) [8]: 27%; Population Tubulin-Different-Phenotype (%) [8]: 41%; Total Cell Count [8]: 312; Population Apoptotic (%) [9]: 20%; Population Fragmented Nuclei (%) [9]: 13%; Population Healthy Nuclei (%) [9]: 81%; Population Hoechst High Intensity Objects (%) [9]: 1%; Population Membrane Permeable-Phenotype (%) [9]: 1%; Population Mitochondria Different-Phenotype (%) [9]: 21%; Population Mitotic Cells (%) [9]: 79%; Population Normal (%) [9]: 98%; Population Pyknosed Nuclei (%) [9]: 5%; Population Tubulin-Different-Phenotype (%) [9]: 15%; Total Cell Count [9]: 986; Population Apoptotic (%) [10]: 56%; Population Fragmented Nuclei (%) [10]: 12%; Population Healthy Nuclei (%) [10]: 82%; Population Hoechst High Intensity Objects (%) [10]: 5%; Population Membrane Permeable-Phenotype (%) [10]: 0%; Population Mitochondria Different-Phenotype (%) [10]: 23%; Population Mitotic Cells (%) [10]: 43%; Population Normal (%) [10]: 94%; Population Tubulin-Different-Phenotype (%) [10]: 13%; Total Cell Count [10]: 568; Population Apoptotic (%) [11]: 44%; Population Fragmented Nuclei (%) [11]: 11%; Population Healthy Nuclei (%) [11]: 78%; Population Hoechst High Intensity Objects (%) [11]: 5%; Population Membrane Permeable-Phenotype (%) [11]: 0%; Population Mitochondria Different-Phenotype (%) [11]: 44%; Population Mitotic Cells (%) [11]: 55%; Population Normal (%) [11]: 94%; Population Pyknosed Nuclei (%) [11]: 10%; Population Tubulin-Different-Phenotype (%) [11]: 29%; Total Cell Count [11]: 464; Population Apoptotic (%) [12]: 58%; Population Healthy Nuclei (%) [12]: 69%; Population Hoechst High Intensity Objects (%) [12]: 24%; Population Mitochondria Different-Phenotype (%) [12]: 47%; Population Mitotic Cells (%) [12]: 41%; Population Normal (%) [12]: 75%; Population Pyknosed Nuclei (%) [12]: 18%; Population Tubulin-Different-Phenotype (%) [12]: 23%; Total Cell Count [12]: 363
